Results reported in ChEMBL document CHEMBL4385592, “4-Imidazo[2,1-b]thiazole-1,4-DHPs and neuroprotection: preliminary study in hits searching” (Eur J Med Chem, 2019).
pEC50, pIC50: −log10 of the molar value.

How the values were obtained:
[1] = target: T1, Voltage-gated L-type calcium channel (Homo sapiens, UniProt Q13936+Q13698+Q01668+O60840); experiment: (§1) Inhibition of voltage-dependent L-type calcium channel in human U373MG cells assessed as protection against oxygen glucose deprivation/reperfusion-induced injury by measuring recovery of cell viability at 20 uM administered at onset of reperfusion period measured after 16 hrs by alamar blue assay relative to control; format: cell-based
In short: (§2)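 U-373 MG astrocytoma cells seeded at 30000 cells/ml and grown 24 or 48 h (37 °C/5% CO2). OGD: 24 h at 37 °C in glucose-free DMEM pre-bubbled with 95% N2/5% CO2, in a sealed nitrogen-flushed chamber. Then 16 h reperfusion in normal medium; compounds added at reperfusion, diluted from DMSO stock (DMSO ≤0.1%). Viability by alamarBlue, 4 h at 37 °C, fluorescence ex 530–560/em 590 nm. Expressed as % recovery from injury, mean ± S.E. of ≥3 experiments in sixuplicate.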

[2] = system: Left cardiac atrium (Cavia porcellus); experiment: Negative inotropic activity in guinea pig left atrium assessed as decrease in developed tension
[3] = target: T1, Voltage-gated L-type calcium channel; experiment: Inhibition of voltage-dependent L-type calcium channel in human SH-SY5Y cells assessed as protection against glutamate-induced excitotoxicity by measuring recovery of cell viability at 20 uM measured after 24 hrs by alamar blue-based fluorescence method relative to control
[4] = target: T1, Voltage-gated L-type calcium channel; experiment: Inhibition of voltage-dependent L-type calcium channel in human SH-SY5Y cells assessed as protection against glutamate-induced excitotoxicity by measuring recovery of cell viability at 1 uM measured after 24 hrs by alamar blue-based fluorescence method relative to control
[5] = system: Left cardiac atrium; experiment: Negative inotropic activity in guinea pig left atrium assessed as decrease in developed tension at 5 x 10^-5 M relative to control; format: ADME, tissue-based, Cavia porcellus; set-up: scale not given: the % may be the effect or the level left; conditions: 50 µM
[6] = target: T1, Voltage-gated L-type calcium channel; experiment: as §1, with “1” for “20”; format: cell-based; in short: as §2
[7] = system: Right cardiac atrium; experiment: Negative chronotropic activity in guinea pig spontaneously beating right atrium assessed as decrease in atrial rate at 5 x 10^-5 M relative to control; format: tissue-based, Cavia porcellus; set-up: scale not given: the % may be the effect or the level left; conditions: 50 µM
[8] = system: Right cardiac atrium; experiment: Negative inotropic activity in guinea pig right atrium assessed as decrease in developed tension at 10^-5 M relative to control; format: ADME, tissue-based, Cavia porcellus; set-up: scale not given: the % may be the effect or the level left; conditions: 10 µM
[9] = system: Aorta; experiment: Inhibition of calcium-induced contraction in K+-depolarized guinea pig aortic strips at 10^-4 M relative to control; format: tissue-based; conditions: Cavia porcellus
[10] = system: Left cardiac atrium; experiment: Negative inotropic activity in guinea pig left atrium assessed as decrease in developed tension at 0.001 to 100 uM relative to control; format: ADME, tissue-based; conditions: Cavia porcellus
[11] = system: Aorta; experiment: Inhibition of calcium-induced contraction in K+-depolarized guinea pig aortic strips; format: ADME, tissue-based; conditions: Cavia porcellus
[12] = system: Right cardiac atrium; experiment: Negative chronotropic activity in guinea pig spontaneously beating right atrium assessed as decrease in atrial rate; format: tissue-based; conditions: Cavia porcellus
[13] = system: Left cardiac atrium; experiment: Negative inotropic activity in guinea pig left atrium assessed as decrease in developed tension at 10^-5 M relative to control; set-up: scale not given: the % may be the effect or the level left; conditions: 10 µM
[14] = target: T2, Voltage-gated L-type calcium channel (Rattus norvegicus, UniProt P22002+Q02485+P27732); experiment: as §1, with “Wistar rat brain slices” for “human U373MG cells”, “LDH release” for “cell viability”, “90 mins” for “16 hrs”, “spectrophotometric” for “alamar blue”; set-up: scale not given: the % may be the effect or the level left; conditions: 1.5 h
[15] = system: Right cardiac atrium; experiment: Negative chronotropic activity in guinea pig spontaneously beating right atrium assessed as decrease in atrial rate at 5 x 10^-6 M relative to control; format: ADME, tissue-based, Cavia porcellus; set-up: scale not given: the % may be the effect or the level left; conditions: 5 µM
[16] = Selectivity ratio of EC50 for negative chronotropic activity in guinea pig spontaneously beating right atrium to EC50 for negative inotropic activity in guinea pig left atrium; format: ADME, tissue-based, Cavia porcellus
[17] = target: T2, Voltage-gated L-type calcium channel; experiment: as §1, with “Wistar rat brain slices” for “human U373MG cells”, “edema formation” for “cell viability”, “90 mins” for “16 hrs by alamar blue assay”; set-up: scale not given: the % may be the effect or the level left; conditions: 1.5 h
[18] = system: Right cardiac atrium; experiment: Negative inotropic activity in guinea pig right atrium assessed as decrease in developed tension at 5 x 10^-5 M relative to control; format: ADME, tissue-based, Cavia porcellus; set-up: scale not given: the % may be the effect or the level left; conditions: 50 µM
[19] = system: Right cardiac atrium; experiment: Negative chronotropic activity in guinea pig spontaneously beating right atrium assessed as decrease in atrial rate at 10^-5 M relative to control; format: ADME, tissue-based, Cavia porcellus; set-up: scale not given: the % may be the effect or the level left; conditions: 10 µM
[20] = system: Aorta; experiment: Inhibition of calcium-induced contraction in K+-depolarized guinea pig aortic strips at 10^-5 M relative to control; format: tissue-based; conditions: Cavia porcellus
[21] = system: Aorta; experiment: Inhibition of calcium-induced contraction in K+-depolarized guinea pig aortic strips at 5 x 10^-6 M relative to control; format: tissue-based; conditions: Cavia porcellus
[22] = system: Right cardiac atrium; experiment: Negative chronotropic activity in guinea pig spontaneously beating right atrium assessed as decrease in atrial rate at 10^-7 M relative to control; format: ADME, tissue-based, Cavia porcellus; set-up: scale not given: the % may be the effect or the level left; conditions: 0.1 µM
[23] = system: Right cardiac atrium; experiment: Negative inotropic activity in guinea pig right atrium assessed as decrease in developed tension at 10^-4 M relative to control; format: ADME, tissue-based, Cavia porcellus; set-up: scale not given: the % may be the effect or the level left; conditions: 100 µM
[24] = system: Left cardiac atrium; experiment: Negative inotropic activity in guinea pig left atrium assessed as decrease in developed tension at 10^-4 M relative to control; format: ADME, tissue-based, Cavia porcellus; set-up: scale not given: the % may be the effect or the level left; conditions: 100 µM
[25] = system: Right cardiac atrium; experiment: Negative chronotropic activity in guinea pig spontaneously beating right atrium assessed as decrease in atrial rate at 10^-4 M relative to control; format: ADME, tissue-based, Cavia porcellus; set-up: scale not given: the % may be the effect or the level left; conditions: 100 µM
[26] = system: Left cardiac atrium; experiment: Negative inotropic activity in guinea pig left atrium assessed as decrease in developed tension at 5 x 10^-7 M relative to control; format: ADME, tissue-based, Cavia porcellus; set-up: scale not given: the % may be the effect or the level left; conditions: 0.5 µM
[27] = system: Right cardiac atrium; experiment: Negative chronotropic activity in guinea pig right atrium assessed as decrease in atrial rate at 5 x 10^-6 M relative to control; set-up: scale not given: the % may be the effect or the level left; conditions: 5 µM
[28] = system: Left cardiac atrium; experiment: Negative inotropic activity in guinea pig left atrium assessed as decrease in developed tension at 5 x 10^-6 M relative to control; format: ADME, tissue-based, Cavia porcellus; set-up: scale not given: the % may be the effect or the level left; conditions: 5 µM
[29] = system: Right cardiac atrium; experiment: Negative chronotropic activity in guinea pig spontaneously beating right atrium assessed as decrease in atrial rate at 10^-6 M relative to control; format: ADME, tissue-based, Cavia porcellus; set-up: scale not given: the % may be the effect or the level left; conditions: 1 µM
[30] = system: Right cardiac atrium; experiment: Negative inotropic activity in guinea pig right atrium assessed as decrease in developed tension at 10^-7 M relative to control; format: ADME, tissue-based, Cavia porcellus; set-up: scale not given: the % may be the effect or the level left; conditions: 0.1 µM
[31] = system: Right cardiac atrium; experiment: Negative chronotropic activity in guinea pig spontaneously beating right atrium assessed as decrease in atrial rate at 5 x 10^-7 M relative to control; format: ADME, tissue-based, Cavia porcellus; set-up: scale not given: the % may be the effect or the level left; conditions: 0.5 µM
[32] = system: Aorta; experiment: Inhibition of calcium-induced contraction in K+-depolarized guinea pig aortic strips at 10^-7 M relative to control; format: tissue-based; conditions: Cavia porcellus

Row | Compound | Activity [1] | pEC50 [2] | Activity [3] | Activity [4] | Activity [6] | inhibition at 100 µM [9] | pEC50 [10] | pEC50 [12] | Activity [14] | Ratio EC50 [16] | Activity [17] | other results
1 | CCOC(=O)C1=C(C)NC(C)=C(C(=O)OCC)C1c1c(-c2cc([N+](=O)[O-])c(Cl)cc2Cl)nc2sc(Cl)cn12 | 15.4% | 6.66 | 40.7% | 40.8% | 16.5% | 17% | 7.09 | – | – | – | – | Activity [5]: 86%; Activity [7]: 37%; Activity [8]: 82%
2 | CCOC(=O)C1=C(C)NC(C)=C(C(=O)OCC)C1c1c(-c2cc(F)c(F)cc2F)nc2sccn12 | 30.6% | – | 54.7% | < 5% | 7.4% | 62% | 6.80 | 5.91 | < 5% | < 10 | < 5% | pIC50 [11]: 5.25; Activity [13]: 78%; Activity [15]: 93%
3 | CCOC(=O)C1=C(C)NC(C)=C(C(=O)OCC)C1c1c(-c2ccc(OC(F)(F)F)cc2)nc2sc(Br)cn12 | 23.8% | 6.00 | 49.8% | < 5% | 14.2% | – | 7.03 | – | – | – | – | Activity [18]: 85%; Activity [19]: 35%; Activity [13]: 62%; inhibition at 10 µM [20]: 5%
4 | CCOC(=O)C1=C(C)NC(C)=C(C(=O)OCC)C1c1c(-c2ccc(Br)c([N+](=O)[O-])c2)nc2sccn12 | 32.4% | – | 59.2% | < 5% | < 5% | – | 5.90 | 8.37 | < 5% | – | < 5% | inhibition at 5 µM [21]: 41%; Activity [5]: 53%; Activity [22]: 90%
5 | CCOC(=O)C1=C(C)NC(C)=C(C(=O)OCC)C1c1c(-c2ccc([N+](=O)[O-])cc2)nc2sc(Cl)cn12 | 26.1% | 5.66 | < 5% | < 5% | 10.3% | 12% | 5.86 | – | – | – | – | Activity [23]: 79%; Activity [24]: 74%; Activity [25]: 25%
6 | CCOC(=O)C1=C(C)NC(C)=C(C(=O)OCC)C1c1c(-c2ccc([N+](=O)[O-])cc2)nc2sc(F)cn12 | 28.5% | 7.11 | 51.1% | 28.8% | 22.2% | 13% | 7.62 | – | 23.3% | – | 76.4% | Activity [19]: 20%; Activity [26]: 78%; Activity [27]: 67%
7 | COC(=O)C1=C(C)NC(C)=C(C(=O)OC)C1c1c(-c2cc(Br)c(OC)cc2OC)nc2sccn12 | < 5% | – | < 5% | < 5% | < 5% | 34% | 6.52 | 5.78 | – | 25 to 56 | – | Activity [15]: 74%; Activity [28]: 63%
8 | CCOC(=O)C1=C(C)NC(C)=C(C(=O)OCC)C1c1c(-c2ccc(F)c(F)c2)nc2sccn12 | < 5% | – | 50.7% | 37.4% | < 5% | 14% | 7.68 | 7.00 | 20.5% | < 10 | 80.5% | Activity [29]: 77%; Activity [26]: 83%
9 | CCOC(=O)C1=C(C)NC(C)=C(C(=O)OCC)C1c1c(-c2ccc(Cl)cc2)nc2sccn12 | < 5% | 7.72 | 44.4% | 6.8% | < 5% | 43% | 7.01 | – | – | – | – | Activity [30]: 79%; Activity [31]: 38%; Activity [24]: 61%
10 | CCOC(=O)C1=C(C)NC(C)=C(C(=O)OCC)C1c1c(-c2ccc(F)cc2)nc2sccn12 | 43.6% | – | 59.3% | 42.6% | 36.6% | – | 7.19 | 5.78 | 72.4% | 25 to 56 | 89.4% | Activity [31]: 91%; inhibition at 0.1 µM [32]: 6%; Activity [28]: 79%
11 | COC(=O)C1=C(C)NC(C)=C(C(=O)OC)C1c1ccccc1[N+](=O)[O-] [NIFEDIPINE] | 73.7% | – | 101.6% | 55% | 34.4% | – | – | 7.41 | – | – | – | Activity ([13]; Left cardiac atrium): 97%; Activity [22]: 85%; Activity ([14]; Brain): 72.3%; Activity ([17]; Brain): 95.7%
12 | CCOC(=O)C1=C(C)NC(C)=C(C(=O)OCC)C1c1c(-c2cc(OC)ccc2OC)nc2sc(Br)cn12 | 29.32% | – | 57.6% | < 5% | < 5% | 22% | 7.59 | 6.92 | < 5% | < 10 | < 5% | Activity [29]: 94%; Activity [28]: 69%
